High-throughput results as filed in PubChem.
PME-1 primary – PME-1 inhibitors via competitive probe labeling, primary screen, biochemical, fluorescence polarization, FP-Rh probe, HTS; inhibition, % at 5.9 µM; Protein phosphatase methylesterase 1 (Homo sapiens), Q9Y570; AID 2130, 2009; actives 0.53% (n = 320,000); recombinant PME-1;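 active = inhibition above the campaign mean of all compounds plus 3 SD, cut at about 26% in these data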;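 note: competitive labeling of PME-1 active site by serine hydrolase directed probe; 0% = PME-1 with DMSO and 100% = wells lacking PME-1 enzyme; inhibitors block probe labeling so polarization falls and inhibition rises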
Fam108B inh – mouse Fam108B serine hydrolase inhibitors, primary screen, counter-screen for RBBP9 inhibitor project, biochemical, fluorescence polarization | recombinant Fam108B, FP-Rh probe fluorescence polarization | inhibition, % at 9.51 µM | actives 0.33% (n = 300,000) | AID 1947, 2009;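 active = inhibition above the screen mean inhibition plus 3 SD, computed separately per campaign, cut at about 18% in these data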;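 note: inhibitors lower polarization as less probe binds the enzyme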
PAD4 inh – human PAD4 inhibitors, primary screen, biochemical, fluorescence polarization, 1536-well format. Protein-arginine deiminase type-4 (Homo sapiens), Q9UM07. recombinant PAD4, RCA probe fluorescence polarization. inhibition, % at 6.36 µM. actives 0.41% (n = 330,000). AID 485272, 2010;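 active = percent inhibition above a cutoff equal to the mean of all tested compounds plus 3 SD, cut at about 15% in these data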;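 note: 0% = PAD4 with RCA probe and DMSO and 100% = probe without PAD4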
Target sequence (Q9UM07 whole entry, looked up): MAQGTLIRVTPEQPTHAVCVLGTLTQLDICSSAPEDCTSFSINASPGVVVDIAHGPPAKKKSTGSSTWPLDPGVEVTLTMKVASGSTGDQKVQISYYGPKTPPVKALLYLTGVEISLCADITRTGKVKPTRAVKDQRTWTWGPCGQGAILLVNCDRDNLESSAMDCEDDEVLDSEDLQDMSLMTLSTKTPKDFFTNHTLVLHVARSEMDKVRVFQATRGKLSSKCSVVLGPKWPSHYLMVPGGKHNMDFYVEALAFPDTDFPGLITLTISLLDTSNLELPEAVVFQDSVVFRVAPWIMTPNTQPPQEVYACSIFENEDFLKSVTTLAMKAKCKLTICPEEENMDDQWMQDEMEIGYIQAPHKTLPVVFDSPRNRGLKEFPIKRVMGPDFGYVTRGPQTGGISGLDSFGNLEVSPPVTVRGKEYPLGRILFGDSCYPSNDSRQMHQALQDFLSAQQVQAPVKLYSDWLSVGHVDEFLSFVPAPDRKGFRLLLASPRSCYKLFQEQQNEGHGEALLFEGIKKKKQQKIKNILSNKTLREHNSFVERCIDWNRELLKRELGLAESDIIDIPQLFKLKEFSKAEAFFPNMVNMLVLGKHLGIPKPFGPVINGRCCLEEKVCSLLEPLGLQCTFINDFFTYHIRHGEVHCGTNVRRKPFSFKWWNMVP
LYPLA1 counter – LYPLA1 inhibitors, primary screen, counter-screen for PME1 inhibitor project, biochemical, fluorescence polarization, FP-Rh probe ABPP. actives 0.16% (n = 320,000). Acyl-protein thioesterase 1 (Homo sapiens), O75608. inhibition, % at 5.9 µM. recombinant LYPLA1;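 active = inhibition above the mean of all tested compounds plus 3 SD, set per campaign, cut at about 14% in these data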;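 note: inhibitors block serine hydrolase probe labeling of LYPLA1 so polarization falls; 0% = enzyme with DMSO and 100% = wells lacking LYPLA1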
RBBP9 inhibitor – human RBBP9 inhibitors, primary screen, biochemical, fluorescence polarization, FP-Rh probe, HTS; Serine hydrolase RBBP9 (Homo sapiens), O75884; recombinant RBBP9; inhibition, % at 7.94 µM; actives 0.2% (n = 220,000);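 active = inhibition above the campaign mean of all tested compounds plus 3 SD, cut at about 14% in these data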;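 note: plate controls were DMSO wells with RBBP9 for no effect and wells lacking RBBP9 protein for full effect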
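System: RBBP9 protein | Quantity: 2.5 µM RBBP9 dispensing solution, before mixing | Reagent: FP-Rh probe, 375 nM dispensing solution | Timing: Enzyme-compound preincubation 30 min, then probe labeling 45 min, 25 °C | Measured by: Fluorescence polarization | Read-out: % inhibition | Replication: One well per compound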
LYPLA2 inh – LYPLA2 inhibitors, primary screen, counter-screen for PME1 inhibitor project, biochemical, fluorescence polarization, FP-Rh probe ABPP | inhibition, % at 5.9 µM | AID 2177, 2009 | Acyl-protein thioesterase 2 (Homo sapiens), O95372 | actives 0.38% (n = 320,000) | recombinant LYPLA2;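 active = inhibition above the screen-wide mean plus 3 SD, limit set per campaign, cut at about 26% in these data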;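 note: 0% = LYPLA2 with DMSO and 100% = wells lacking LYPLA2 enzyme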
LYPLA2 confirm – LYPLA2 inhibitors, retest, confirmation, counter-screen for PME1 inhibitor project, biochemical, fluorescence polarization, FP-Rh probe ABPP | shares compounds with LYPLA2 inh | recombinant LYPLA2 | inhibition, % at 5.9 µM | actives 72% (n = 1,100) | AID 2232, 2010;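 active = mean inhibition across replicates above the hit cutoff set in the primary screen, cut at about 26% in these data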;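 note: blocked labeling of the enzyme by serine hydrolase FP-Rh probe lowers polarization; 0% = enzyme with DMSO and 100% = wells lacking LYPLA2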
LYPLA2 ABPP – LYPLA2 inhibitors in proteome, late-stage follow-up, gel-based competitive ABPP, fluorescence, assay provider | rhLYPLA2 in mouse brain proteome, gel ABPP FP-Rh | inhibition, % at 20 µM | actives 30% (n = 150) | shares compounds with LYPLA2 inh | AID 652029, 2013;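 active = inhibition of LYPLA2 enzyme probe labeling above about 50%, limit read from the data; inactive = inhibition below that limit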;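 note: loss of FP-Rh probe labeling of the LYPLA2 gel band measured as band density; 0% = DMSO only control band and 100% = blank gel background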
Starred values were filed as active, the others as inactive; x = not tested or not shown. This is a sample that favours compounds with a hit; in the whole collection about 1.3% have one here.

SMILES | PME-1 primary | Fam108B inh | PAD4 inh | LYPLA1 counter | RBBP9 inhibitor | LYPLA2 inh | LYPLA2 confirm | others
O=C1CCCN1S(=O)(=O)c1ccc(F)cc1 | -6 | 6 | 0 | 2 | x | 10 | x
Nc1n[nH]c(C2CC2)c1N=Nc1ccc(Cl)cc1 | 0 | 3 | 3 | 2 | 6 | -3 | x
CC(=O)c1ccc(S(=O)(=O)N2CCN(CCOc3ccc(Br)cc3)CC2)cc1 | 1 | x | -2 | 3 | x | 37* | 37*
CCc1ccc(N2C(=O)CC(Cn3nc(C)cc3C)C2=O)cc1 (configuration not stated) | -3 | -3 | -3 | -2 | 5 | -6 | x
CSCCC1NC(=O)N(CC(=O)N2N=C(c3ccc(Cl)cc3)CC2c2ccco2)C1=O (configuration not stated) | -5 | -8 | -3 | 0 | 4 | 41* | 37*
O=C(CCC(=O)N1CCN(c2ccc(C(F)(F)F)cn2)CC1)c1cccs1 | 4 | x | 0 | 4 | x | 32* | 25
Clc1ccc(-c2nnc(C3CC3)o2)cc1 | 2 | 1 | 3 | 5 | 8 | 10 | x
CC1(C)NC(C)(C)C(O)(C(N)=O)C1=O (configuration not stated) | 5 | 1 | 3 | 2 | -1 | 27* | 18
COc1ccccc1-n1cc(C(=O)NCC(=O)N2CCN(c3ccccc3)CC2)c2ccccc2c1=O | 0 | -1 | -1 | 4 | 4 | 37* | 27*
CC(=O)NCCc1ccc(C(=O)Cn2cnc3ccccc3c2=O)cc1 | -3 | -3 | -1 | 2 | x | 29* | 39*
O=C(C[n+]1ccccc1)N/N=C/c1ccc(C(=O)O)cc1 | -4 | x | -3 | 3 | x | -4 | x
CCOC(=O)C1(CCOc2ccccc2)CCN(Cc2ccc3nonc3c2)CC1 | -2 | -1 | 2 | 4 | -2 | 31* | 28*
O=C(NCc1ccccn1)Nc1ccccc1F | -2 | 3 | 1 | -3 | x | -3 | x
O=C(O)C(O)C(O)c1nc2ccccc2[nH]1 (configuration not stated) | -5 | 0 | -9 | -1 | -13 | -1 | x
O=C(NN1CCOCC1)c1ccc(S(=O)(=O)N2CCCCC2)cc1 | -8 | -1 | -2 | 2 | -2 | 5 | x
CCN1C(=O)CC(C(=O)Nc2ccc(F)cc2)SC1=Nc1cccc(OC)c1 (configuration not stated) | -6 | -5 | 1 | 2 | -11 | 29* | 8
Cc1cc(C)c(C#N)c(SCc2[nH]nc3c2C(c2ccc(F)cc2)C(C#N)=C(N)O3)n1 (configuration not stated) | 12 | -4 | -3 | -2 | 12 | 40* | 36*
O=C(Nc1ccccc1-c1ccccc1)c1ccccc1 | -1 | -2 | 1 | 2 | x | 7 | x
CCOC(=O)C(Cc1ccccc1)c1ccnc2ncnn12 (configuration not stated) | 9 | -4 | 3 | 4 | -8 | 35* | 10
NC(=O)C1(N2CCCCC2)CCN(C(=O)CSc2nc3ccccc3s2)CC1 | 4 | 4 | 3 | 4 | -9 | 32* | 31*
O=C(O)c1cccc2c1C(=O)c1ccc(-c3ccc(F)cc3OCc3ccccc3)cc1S2(=O)=O | 12 | x | -4 | -9 | x | 35* | 29*
O=C1NC(=O)c2cc(Oc3ccc([N+](=O)[O-])cc3)ccc21 | 0 | -1 | -7 | 1 | x | 30* | 36*
CCOC(=O)c1cc(CC)sc1/N=C/c1c(O)ccc2ccccc12 | 2 | 4 | -6 | -3 | -4 | -1 | x
COc1ccc(C)cc1NC(=O)CCNS(=O)(=O)c1ccc2c(c1)CC(C)N2C(C)=O (configuration not stated) | 7 | 2 | 4 | 2 | x | 1 | x
COc1cccc(C(=O)Nc2sc(C(C)C)cc2C(N)=O)c1OC | 2 | 1 | 0 | -2 | -2 | -3 | x
SMILES | PME-1 primary | Fam108B inh | PAD4 inh | LYPLA1 counter | RBBP9 inhibitor | LYPLA2 inh | LYPLA2 confirm | others
O=c1c2ccccc2nc(SCc2ccc([N+](=O)[O-])cc2)n1-c1ccccc1 | 18 | -7 | -7 | 1 | -10 | -11 | x
O=C(CSc1ccccn1)Nc1ccc2c(c1)C(=O)c1ccccc1C2=O | 0 | 4 | -1 | -3 | 6 | -1 | x
CCC1CCC(c2nnc(-c3ccc([N+](=O)[O-])cc3)o2)CC1 (configuration not stated) | -2 | 4 | 0 | 6 | -8 | 49* | 51* | LYPLA2 ABPP=23
CCN(CC)S(=O)(=O)c1ccc(N2CCOCC2)c(NC(=O)COc2ccccc2)c1 | 8 | -2 | 2 | 0 | -5 | 4 | x
COc1ccc(NC(=O)CCCSc2ccccc2)cc1 | 0 | 3 | 0 | 1 | -7 | 1 | x
O=C(CSc1nnc(SCc2ccc(Cl)cc2)s1)N/N=C/c1c[nH]c2ccccc12 | -3 | 3 | 3 | 1 | 0 | 45* | 58*
O=C1[C@@H]2Cc3c([nH]c4ccccc34)CN2C(=O)CN1CCCCCO | -11 | -3 | 3 | -1 | x | 30* | 20
O=C(COC(=O)c1ccccn1)NC(=O)c1ccccc1 | 6 | x | 3 | -1 | x | 5 | x
O=[N+]([O-])c1ccccc1OCC(O)CN1CCN(CC(O)COc2ccccc2[N+](=O)[O-])CC1 (configuration not stated) | 4 | -1 | -7 | 0 | x | 44* | 49*
COc1ccc(-n2nc(C(=O)NCC(=O)NCc3ccc(F)cc3)c3ccccc3c2=O)cc1OC | -58 | -39 | -11 | -21 | x | -33 | x
